Results as given in ChEMBL document CHEMBL1649139, “A novel gene, erm(41), confers inducible macrolide resistance to clinical isolates of Mycobacterium abscessus but is absent from Mycobacterium chelonae” (2009).
In brackets after ≈: the same amount, converted by molar mass.

Tests used:
Assay type in all cases: functional
[1] = tested on: Mycobacteroides abscessus; test: Antimicrobial activity against Mycobacterium abscessus isolate MC1082 at day 7 preincubated with 0.1 ug/ml erythromycin for 3 days by broth microdilution method
In short: (§1)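 Clarithromycin MIC by CLSI-conforming broth microdilution. Before testing, cultures were preincubated for 3 days, either in medium alone or in clarithromycin or erythromycin (tested range 0.01–1 μg/ml). Preincubation ran for at least two generations, judged by turbidity increase. Plates were read on day 3 and on extended incubation at days 5 to 14.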

[2] = tested on: Mycobacteroides abscessus; test: Antimicrobial activity against Mycobacterium abscessus isolate MAB30 at day 5 preincubated with 0.1 ug/ml erythromycin for 3 days by broth microdilution method; in short: as §1
[3] = tested on: Mycobacteroides abscessus; test: Antimicrobial activity against Mycobacterium abscessus isolate MC879-2 at day 5 preincubated with 0.1 ug/ml for 3 days by broth microdilution method
[4] = tested on: Mycobacteroides abscessus; test: Antimicrobial activity against Mycobacterium abscessus isolate MC879 at day 14 preincubated with 0.1 ug/ml erythromycin for 3 days by broth microdilution method
In short: (§2)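 To test inducible resistance, cultures were preincubated for 3 days in clarithromycin or erythromycin, within 0.01–1 μg/ml. The period was set so cultures passed at least two generations, judged by turbidity increase. Clarithromycin MIC was then determined by CLSI-conforming broth microdilution and read on the stated day, from day 3 up to 14.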

[5] = tested on: Mycobacteroides abscessus; test: Antimicrobial activity against Mycobacterium abscessus isolate MC958 at day 9 preincubated with 0.1 ug/ml erythromycin for 3 days by broth microdilution method
[6] = tested on: Mycobacteroides abscessus; test: Antimicrobial activity against Mycobacterium abscessus isolate MAB30 at day 3 by broth microdilution method; conditions: isolate MAB30, 72 h; in short: as §1
[7] = tested on: Mycolicibacterium smegmatis; test: Antimicrobial activity against Mycobacterium smegmatis transformed with erm allele Mycobacterium abscessus isolate MC1082 by broth microdilution method
[8] = tested on: Mycobacteroides abscessus; test: Antimicrobial activity against Mycobacterium abscessus isolate MC719 at day 7 by broth microdilution method; conditions: isolate MC719, 168 h
In short: (§3)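 Clinical M. abscessus isolates were preincubated for 3 days, either in medium alone or in clarithromycin or erythromycin at 0.01 to 1 μg/ml, allowing at least two generations of growth judged by turbidity. The clarithromycin MIC was then determined by CLSI-conforming broth microdilution, with plates read on day 3 and on extended incubation (days 5 to 14).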

[9] = tested on: Mycobacteroides abscessus; test: Antimicrobial activity against Mycobacterium abscessus isolate MC958 at day 3 preincubated with 0.1 ug/ml erythromycin for 3 days by broth microdilution method; in short: as §2
[10] = tested on: Mycolicibacterium smegmatis; test: Antimicrobial activity against Mycobacterium smegmatis transformed with erm allele Mycobacterium abscessus isolate MC879 preincubated with 2 ug/ml erythromycin for 20 to 24 hrs by broth microdilution method
[11] = tested on: Mycobacteroides abscessus; test: Antimicrobial activity against Mycobacterium abscessus isolate MC719 at day 5 preincubated with 0.1 ug/ml for 3 days by broth microdilution method; in short: as §3
[12] = tested on: Mycobacteroides abscessus; test: Antimicrobial activity against Mycobacterium abscessus isolate MC1448 at day 3 preincubated with 0.1 ug/ml erythromycin for 3 days by broth microdilution method
In short: (§4)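 Clarithromycin MIC by broth microdilution following CLSI guidelines. Before testing, organisms were preincubated for 3 days in medium alone or in clarithromycin or erythromycin (0.01–1 μg/ml), long enough for at least two generations judged by turbidity increase. MICs were read on day 3 and again on extended incubation out to day 14.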

[13] = tested on: Mycobacteroides abscessus; test: Antimicrobial activity against Mycobacterium abscessus isolate MC723 at day 7 by broth microdilution method; conditions: isolate MC723, 168 h; in short: as §3
[14] = tested on: Mycobacteroides abscessus; test: Antimicrobial activity against Mycobacterium abscessus isolate MC724 at day 7 preincubated with 0.1 ug/ml for 3 days by broth microdilution method; in short: as §2
[15] = tested on: Mycobacteroides abscessus; test: Antimicrobial activity against Mycobacterium abscessus isolate MAB30 at day 9 preincubated with 0.1 ug/ml erythromycin for 3 days by broth microdilution method; in short: as §1
[16] = tested on: Mycobacteroides abscessus; test: Antimicrobial activity against Mycobacterium abscessus isolate MC1028 at day 9 preincubated with 0.1 ug/ml for 3 days by broth microdilution method; in short: as §1
[17] = tested on: Mycobacteroides abscessus; test: Antimicrobial activity against Mycobacterium abscessus isolate MAB30 at day 9 preincubated with 0.1 ug/ml for 3 days by broth microdilution method; in short: as §1
[18] = tested on: Mycobacteroides abscessus; test: Antimicrobial activity against Mycobacterium abscessus isolate MC720 at day 7 by broth microdilution method; conditions: isolate MC720, 168 h; in short: as §3
[19] = tested on: Mycobacteroides abscessus; test: Antimicrobial activity against Mycobacterium abscessus isolate MC724 at day 14 by broth microdilution method; conditions: isolate MC724, 336 h; in short: as §4
[20] = tested on: Mycolicibacterium smegmatis; test: Antimicrobial activity against Mycobacterium smegmatis transformed with erm allele Mycobacterium abscessus isolate MC958 preincubated with 2 ug/ml erythromycin for 20 to 24 hrs by broth microdilution method
[21] = tested on: Mycobacteroides abscessus; test: Antimicrobial activity against Mycobacterium abscessus isolate MC879 on day 10 by broth microdilution method; conditions: isolate MC879, 240 h
[22] = tested on: Mycobacteroides abscessus; test: Antimicrobial activity against Mycobacterium abscessus isolate MC723 at day 14 preincubated with 0.1 ug/ml for 3 days by broth microdilution method; in short: as §4
[23] = tested on: Mycobacteroides abscessus; test: Antimicrobial activity against Mycobacterium abscessus isolate MC879-2 at day 14 by broth microdilution method; conditions: isolate MC879-2, 336 h
[24] = tested on: Mycobacteroides abscessus; test: Antimicrobial activity against Mycobacterium abscessus isolate MC719 at day 14 by broth microdilution method; conditions: isolate MC719, 336 h; in short: as §4
[25] = tested on: Mycobacteroides abscessus; test: Antimicrobial activity against Mycobacterium abscessus isolate MC719 at day 14 preincubated with 0.1 ug/ml erythromycin for 3 days by broth microdilution method; in short: as §4
[26] = tested on: Mycobacteroides abscessus; test: Antimicrobial activity against Mycobacterium abscessus isolate MC723 at day 9 preincubated with 0.1 ug/ml for 3 days by broth microdilution method; in short: as §4
[27] = tested on: Mycobacteroides abscessus; test: Antimicrobial activity against Mycobacterium abscessus isolate MC1448 at day 5 preincubated with 0.1 ug/ml erythromycin for 3 days by broth microdilution method; in short: as §4
[28] = tested on: Mycobacteroides abscessus; test: Antimicrobial activity against Mycobacterium abscessus isolate MC879-2 at day 7 preincubated with 0.1 ug/ml for 3 days by broth microdilution method
[29] = tested on: Mycobacteroides abscessus; test: Antimicrobial activity against Mycobacterium abscessus isolate MC958 on day 14 by broth microdilution method; conditions: isolate MC958, 336 h
[30] = tested on: Mycobacteroides abscessus; test: Antimicrobial activity against Mycobacterium abscessus isolate MC724 at day 14 preincubated with 0.1 ug/ml erythromycin for 3 days by broth microdilution method; in short: as §4
[31] = tested on: Mycobacteroides abscessus; test: Antimicrobial activity against Mycobacterium abscessus isolate MC1028 at day 14 preincubated with 0.1 ug/ml for 3 days by broth microdilution method; in short: as §1
[32] = tested on: Mycobacteroides abscessus; test: Antimicrobial activity against Mycobacterium abscessus isolate MC879-2 at day 7 preincubated with 0.1 ug/ml erythromycin for 3 days by broth microdilution method
[33] = tested on: Mycolicibacterium smegmatis; test: Antimicrobial activity against Mycobacterium smegmatis transformed with erm allele Mycobacterium abscessus isolate MAB30 by broth microdilution method
[34] = tested on: Mycobacteroides abscessus; test: Antimicrobial activity against Mycobacterium abscessus isolate MC1082 at day 5 preincubated with 0.1 ug/ml erythromycin for 3 days by broth microdilution method; in short: as §1
[35] = tested on: Mycobacteroides abscessus; test: Antimicrobial activity against Mycobacterium abscessus isolate MC1082 at day 7 by broth microdilution method; conditions: isolate MC1082, 168 h; in short: as §1
[36] = tested on: Mycobacteroides abscessus; test: Antimicrobial activity against Mycobacterium abscessus isolate MC1028 at day 5 preincubated with 0.1 ug/ml erythromycin for 3 days by broth microdilution method; in short: as §1
[37] = tested on: Mycobacteroides abscessus; test: Antimicrobial activity against Mycobacterium abscessus isolate MC719 at day 5 preincubated with 0.1 ug/ml erythromycin for 3 days by broth microdilution method; in short: as §3

For CC[C@H]1OC(=O)[C@H](C)[C@@H](O[C@H]2C[C@@](C)(OC)[C@@H](O)[C@H](C)O2)[C@H](C)[C@@H](O[C@@H]2O[C@H](C)C[C@H](N(C)C)[C@H]2O)[C@](C)(OC)C[C@@H](C)C(=O)[C@H](C)[C@@H](O)[C@]1(C)O [CLARITHROMYCIN], the MIC [1] was at most 0.5 µg/mL, the MIC [2] was at most 0.5 µg/mL and the MIC [3] was over 32 µg/mL. It also gave an MIC [4] of over 32 µg/mL, an MIC [5] of over 32 µg/mL and an MIC [6] of at most 0.5 µg/mL. For the same compound, the MIC [7] was at most 0.5 µg/mL, the MIC [8] was 8 µg/mL (≈ 10.7 µM) and the MIC [9] was at most 0.5 µg/mL. For the same compound, the MIC [10] was 16 µg/mL, the MIC [11] was 4 µg/mL (≈ 5.35 µM) and the MIC [12] was over 32 µg/mL. The MIC [13] was 8 µg/mL (≈ 10.7 µM), the MIC [14] was over 32 µg/mL and the MIC [15] was at most 0.5 µg/mL. It also gave an MIC [16] of at most 0.5 µg/mL, an MIC [17] of at most 0.5 µg/mL and an MIC [18] of 8 µg/mL (≈ 10.7 µM). The MIC [19] was over 32 µg/mL, the MIC [20] was 16 µg/mL and the MIC [21] was 32 µg/mL (≈ 42.8 µM). The MIC [22] was over 32 µg/mL, the MIC [23] was over 32 µg/mL and the MIC [24] was over 32 µg/mL. It also gave an MIC [25] of over 32 µg/mL, an MIC [26] of over 32 µg/mL and an MIC [27] of over 32 µg/mL. For the same compound, the MIC [28] was over 32 µg/mL, the MIC [29] was 32 µg/mL (≈ 42.8 µM) and the MIC [30] was over 32 µg/mL. The MIC [31] was at most 0.5 µg/mL, the MIC [32] was over 32 µg/mL and the MIC [33] was at most 0.5 µg/mL. The MIC [34] was at most 0.5 µg/mL, the MIC [35] was at most 0.5 µg/mL and the MIC [36] was at most 0.5 µg/mL. For the same compound, the MIC [37] was 4 µg/mL.
